For one test, the target named is Cathepsin B (Homo sapiens, UniProt P07858). Description: Inhibition of recombinant cathepsin-B (unknown origin) using Z-Arg-Arg-AMC as substrate by fluorescence assay. A digest of the protocol:
(§1)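 Kinetic assay with recombinant enzyme. Peptide amide stock concentrations were set by amino-acid analysis. Ki was derived from at least three inhibitor concentrations, each measured in duplicate.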

In another test the target is Procathepsin L (Homo sapiens, UniProt P07711). Description: Inhibition of recombinant cathepsin-L (unknown origin) using Z-Phe-Arg-AMC as substrate by fluorescence assay. In short, it runs like this: as §1
Chain of Procathepsin L (P07711 whole entry): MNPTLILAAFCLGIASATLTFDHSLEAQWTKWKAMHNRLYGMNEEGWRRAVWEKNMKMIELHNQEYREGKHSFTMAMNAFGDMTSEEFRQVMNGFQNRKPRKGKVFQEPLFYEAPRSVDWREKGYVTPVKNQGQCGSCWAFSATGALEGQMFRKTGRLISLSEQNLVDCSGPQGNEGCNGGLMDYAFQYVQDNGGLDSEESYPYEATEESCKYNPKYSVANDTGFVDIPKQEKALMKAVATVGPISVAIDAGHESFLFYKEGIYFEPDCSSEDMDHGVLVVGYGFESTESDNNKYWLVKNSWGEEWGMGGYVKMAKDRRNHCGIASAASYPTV
The next test is filed under the species Homo sapiens. The test can be described thus: Selectivity ratio of Ki for recombinant cathepsin-B (unknown origin) to Ki for recombinant cathepsin-L (unknown origin). In short, it runs like this:
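Selectivity factor FB = Ki(CatB)/Ki(CatL). Both Ki values come from kinetic runs with the recombinant enzymes, each using at least three inhibitor concentrations in duplicate.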

The structures appear in SMILES notation. Square brackets hold non-standard residues; d marks the D form. Peptide text beside a SMILES is read from it. * marks the point of attachment. ξ: configuration not given here. Bip = N[C@@H](Cc1ccc(-c2ccccc2)cc1)C(=O)O; Phe(4-NH2) = Nc1ccc(C[C@H](N)C(=O)O)cc1; Cbz = O=C(OCc1ccccc1)*; ξPip = O=C(O)C1CCCCN1

What is called Ki is the equilibrium dissociation constant of an inhibitor or competing ligand from its target. Regarding `NCCCC[C@H](NC(=O)[C@H](Cc1ccccc1)NC(=O)c1ccc(N)nc1)C(N)=O`, the Ki at Cathepsin B came out at 148 µM; on Procathepsin L, 5 µM. Further, the Ratio Ki in the test filed under Homo sapiens was 30.

As for `NCCCC[C@H](NC(=O)[C@H](Cc1ccc(-c2cccc(N)c2)cc1)NC(=O)OCc1ccccc1)C(N)=O`, the Ki at Cathepsin B amounted to 38 µM; at Procathepsin L, 1.8 µM. In the test filed under Homo sapiens, the Ratio Ki worked out at 21.

Regarding `NCCCC[C@H](NC(=O)[C@H](Cc1ccc(-c2ccc(-c3ccccc3)cc2)cc1)NC(=O)OCc1ccccc1)C(N)=O`, the Ki on Cathepsin B came to 74 µM; at Procathepsin L it was 2.6 µM. Further, the Ratio Ki in the test listed under Homo sapiens turned out to be 28.

As for `C[C@H](NC(=O)[C@H](Cc1ccccc1)NC(=O)OCc1ccccc1)C(N)=O`, the Ki at Procathepsin L is 16 µM.

As for `NCCCC[C@H](NC(=O)[C@H](Cc1ccccc1)NC(=O)C1CCCCN1)C(N)=O` (stereo partly drawn) (H-[ξPip]-Phe-Lys-NH2), the results for the Ki on Cathepsin B and at Procathepsin L were 51 µM and 6.1 µM, respectively. Also, the Ratio Ki in the test filed under Homo sapiens was found to be 8.4.

Take `CN(C)c1ccc(C(=O)N[C@@H](Cc2ccccc2)C(=O)N[C@@H](CCCCN)C(N)=O)cc1`: the Ki on Cathepsin B came to 26 µM; on Procathepsin L it was 2.9 µM. In addition, the Ratio Ki in the test filed under Homo sapiens came to 9.

Turning to `NCCCC[C@H](NC(=O)[C@H](Cc1ccccc1)NC(=O)c1ccnc(-c2cc(C(=O)O)ccn2)c1)C(N)=O`, the Ki was 860 µM on Cathepsin B and 4.6 µM at Procathepsin L. In the test filed under Homo sapiens, the Ratio Ki came out at 187.

Regarding `NCCCC[C@H](NC(=O)[C@H](Cc1ccccc1)NC(=O)[C@H](CCC(N)=O)NC(=O)OCc1ccccc1)C(N)=O` (Cbz-Gln-Phe-Lys-NH2), the inhibition constant Ki is 3550 µM at Cathepsin B and 7 µM at Procathepsin L. Moreover, in the test listed under Homo sapiens, the Ratio Ki amounted to 506.

`NCCCC[C@H](NC(=O)[C@H](Cc1c[nH]cn1)NC(=O)OCc1ccccc1)C(N)=O` (Cbz-His-Lys-NH2): the Ki came to 56 µM on Cathepsin B and 3.1 µM at Procathepsin L. For the same compound, the Ratio Ki in the test filed under Homo sapiens is 18.

Consider `NCCCC[C@H](NC(=O)[C@H](Cc1ccccc1)NC(=O)C1=CCCC1)C(N)=O`, for which the Ki at Cathepsin B was 623 µM; on Procathepsin L, 7.8 µM. Moreover, the Ratio Ki in the test filed under Homo sapiens is 80.

Regarding `CC(C)[C@H](NC(=O)[C@H](Cc1ccccc1)NC(=O)OCc1ccccc1)C(N)=O` (Cbz-Phe-Val-NH2), the Ki at Procathepsin L was determined as 17 µM.

For the compound `NC(=O)[C@H](Cc1c[nH]cn1)NC(=O)[C@H](Cc1ccccc1)NC(=O)OCc1ccccc1` (Cbz-Phe-His-NH2), at Procathepsin L, the Ki came out at 14 µM.

On to `Cc1ccccc1-c1ccc(C[C@H](NC(=O)OCc2ccccc2)C(=O)N[C@@H](CCCCN)C(N)=O)cc1`, for which the Ki on Cathepsin B came to 245 µM; on Procathepsin L, 23 µM. For the same compound, the Ratio Ki in the test listed under Homo sapiens came to 11.

As to `NCCCC[C@H](NC(=O)[C@H](Cc1ccccc1)NC(=O)c1ccc(Br)cc1)C(N)=O`, the Ki at Cathepsin B was found to be 261 µM; at Procathepsin L, 2.3 µM. In the test listed under Homo sapiens, the Ratio Ki came out at 113.

For the compound `NCCCC[C@H](NC(=O)[C@H](Cc1ccccc1)NC(=O)c1c(F)c(F)c(F)c(F)c1F)C(N)=O`, the figures for the Ki on Cathepsin B and on Procathepsin L were 134 µM and 6.8 µM, respectively. The Ratio Ki in the test listed under Homo sapiens was 20.

Regarding `NCCCC[C@H](NC(=O)[C@H](Cc1ccccc1)NC(=O)c1ccc(-c2ccccc2)cc1)C(N)=O`, the Ki at Cathepsin B is 84 µM; at Procathepsin L it was 9 µM. For the same compound, in the test listed under Homo sapiens, the Ratio Ki worked out at 9.

For the compound `CC(C)(C)c1ccc(C(=O)N[C@@H](Cc2ccccc2)C(=O)N[C@@H](CCCCN)C(N)=O)cc1`, the Ki was 312 µM at Cathepsin B and 1 µM on Procathepsin L. Further, the Ratio Ki in the test listed under Homo sapiens amounted to 312.

On to `NCCCC[C@H](NC(=O)[C@H](Cc1ccc(-c2cccc(Cl)c2)cc1)NC(=O)OCc1ccccc1)C(N)=O`, for which the values for the Ki on Cathepsin B and at Procathepsin L were 58 µM and 1.7 µM, respectively. Further, in the test listed under Homo sapiens, the Ratio Ki turned out to be 34.

Regarding `NC(=O)[C@H](Cc1ccc(N)cc1)NC(=O)[C@H](Cc1ccccc1)NC(=O)OCc1ccccc1` (Cbz-Phe-[Phe(4-NH2)]-NH2), the Ki on Cathepsin B worked out at 2790 µM; on Procathepsin L, 26 µM. For the same compound, the Ratio Ki in the test listed under Homo sapiens turned out to be 107.

`NCCCC[C@H](NC(=O)[C@H](Cc1ccc(O)cc1)NC(=O)OCc1ccccc1)C(N)=O` (Cbz-Tyr-Lys-NH2): the Ki on Cathepsin B turned out to be 135 µM; on Procathepsin L it was 1.4 µM. Also, the Ratio Ki in the test filed under Homo sapiens was 96.

On to `NCCCC[C@H](NC(=O)[C@H](Cc1ccccc1)NC(=O)c1cc([N+](=O)[O-])ccc1Cl)C(N)=O`, for which the Ki on Cathepsin B came to 1760 µM; at Procathepsin L, 2.7 µM. In the test listed under Homo sapiens, the Ratio Ki amounted to 651.

Take `CC(=O)Oc1ccc(C(=O)N[C@@H](Cc2ccccc2)C(=O)N[C@@H](CCCCN)C(N)=O)cc1`: the Ki at Cathepsin B was 706 µM; at Procathepsin L it was 2.6 µM. In the test listed under Homo sapiens, the Ratio Ki is 272.

As to `NCCCC[C@H](NC(=O)[C@H](Cc1ccccc1)NC(=O)c1ccccn1)C(N)=O`, the Ki on Cathepsin B turned out to be 80 µM; on Procathepsin L it was 5.5 µM. Also, the Ratio Ki in the test listed under Homo sapiens turned out to be 15.

Take `NC(=O)[C@H](CCCC(N)O)NC(=O)[C@H](Cc1ccccc1)NC(=O)OCc1ccccc1` (some centres not stated): the values for the Ki on Cathepsin B and at Procathepsin L were 1730 µM and 27 µM, respectively. In addition, the Ratio Ki in the test listed under Homo sapiens was determined as 64.

For `CC(=O)Oc1cccc(C(=O)N[C@@H](Cc2ccccc2)C(=O)N[C@@H](CCCCN)C(N)=O)c1`, the figures for the Ki at Cathepsin B and on Procathepsin L were 1020 µM and 2.4 µM, respectively. The Ratio Ki in the test filed under Homo sapiens worked out at 425.

Regarding `N=C(N)NCCC[C@H](NC(=O)[C@H](Cc1ccccc1)NC(=O)OCc1ccccc1)C(N)=O` (Cbz-Phe-Arg-NH2), the Ki on Cathepsin B came out at 349 µM; at Procathepsin L, 28 µM. For the same compound, the Ratio Ki in the test listed under Homo sapiens turned out to be 12.

`NCCCC[C@H](NC(=O)[C@H](Cc1ccc(-c2ccccc2)cc1)NC(=O)OCc1ccccc1)C(N)=O` (Cbz-[Bip]-Lys-NH2): the Ki was 77 µM on Cathepsin B and 2.4 µM at Procathepsin L. The Ratio Ki in the test filed under Homo sapiens was 32.

Turning to `NCCC[C@H](NC(=O)[C@H](Cc1ccccc1)NC(=O)OCc1ccccc1)C(N)=O`, the Ki stood at 2460 µM at Cathepsin B and 3.5 µM at Procathepsin L. The Ratio Ki in the test filed under Homo sapiens worked out at 703.

As to `NCCCC[C@H](NC(=O)[C@H](Cc1ccccc1)NC(=O)CCc1ccc(O)cc1)C(N)=O`, the Ki on Cathepsin B was 135 µM; on Procathepsin L it was 2.5 µM. In addition, the Ratio Ki in the test listed under Homo sapiens turned out to be 54.

Turning to `CSCC[C@H](NC(=O)[C@H](Cc1ccccc1)NC(=O)OCc1ccccc1)C(N)=O` (Cbz-Phe-Met-NH2), the Ki on Cathepsin B came to 7100 µM; at Procathepsin L, 64 µM. In addition, the Ratio Ki in the test filed under Homo sapiens was found to be 111.

Regarding `Cc1cccc(C)c1C(=O)N[C@@H](Cc1ccccc1)C(=O)N[C@@H](CCCCN)C(N)=O`, the results for the Ki at Cathepsin B and at Procathepsin L were 3390 µM and 20 µM, respectively. In addition, the Ratio Ki in the test listed under Homo sapiens came to 169.

Turning to `NCCCC[C@H](NC(=O)[C@H](Cc1ccccc1)NC(=O)c1ccc2ccccc2c1)C(N)=O`, the Ki on Cathepsin B turned out to be 301 µM; on Procathepsin L it was 1 µM. Further, the Ratio Ki in the test filed under Homo sapiens worked out at 301.

For `NCCCC[C@H](NC(=O)[C@H](Cc1c[nH]c2ccccc12)NC(=O)OCc1ccccc1)C(N)=O` (Cbz-Trp-Lys-NH2), the Ki came out at 100 µM on Cathepsin B and 4.2 µM at Procathepsin L. The Ratio Ki in the test filed under Homo sapiens is 24.

For `NC(=O)[C@H](N)NC(=O)[C@H](Cc1ccccc1)NC(=O)OCc1ccccc1`, the Ki at Procathepsin L is 28 µM.

On to `Cc1cccc(-c2ccc(C[C@H](NC(=O)OCc3ccccc3)C(=O)N[C@@H](CCCCN)C(N)=O)cc2)c1`, for which the Ki was 389 µM at Cathepsin B and 2.5 µM on Procathepsin L. The Ratio Ki in the test filed under Homo sapiens came to 156.

For the origin of these results see ChEMBL document CHEMBL2380300, “Identification of new peptide amides as selective cathepsin L inhibitors: the first step towards selective irreversible inhibitors?” (Bioorg Med Chem Lett, 2013).
